The record followed here is PubChem BioAssay.

Test [1] in a line: inhibitors of TNFa-induced NFkB p65 translocation, primary screen, imaging, HUVEC, MLSMR starter and 10KST1 sets (AID 438;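 active = inhibition above 20% together with a positive visual image hit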;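 also: compound added about 3h40 before a 20 min TNFalpha stimulation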;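 as to inhibition: signal is the nuclear over cytoplasmic p65 intensity ratio per well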). Conditions: HUVEC TNFa-induced p65 nuclear translocation; cell count: measured here: nuclei count (cytotoxicity indicator), at 2.08 µM; inhibition: at 2 µM, stronger effect = higher value, 0% TNFa-plus-vehicle, 100% no-TNFa wells.
A short description of test [2]: inhibitors of mutant huntingtin aggregation, primary screen, imaging, exon1htt(103Q)mCFP cells, high-content imaging (AID 483;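 active = visual image review flags a hit and inhibition of aggregation exceeds 20%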;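 also: compound exposure lasted 3 days before fixation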;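 as to nuclei count: percent of the per-plate median nuclei count of sample wells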). The note with it: exon1htt(103Q)mCFP cell line, aggregate imaging, at 2 µM; inhibition of aggregation: stronger effect = higher value; nuclei count: measured here: cell count, toxicity.
The nature of test [3]: inhibitors of E-selectin induction by TNFa, primary screen, imaging, HUVEC, immunofluorescence, MLSMR starter and 10KST1 sets (AID 487;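 active = visually confirmed hit in the image check and inhibition above 20%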;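 as to inhibition: signal is fraction of cell area covered by stained E-selectin grains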;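 as to nuclei count: 100% = median nuclei count of all wells on the same plate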). Conditions: HUVEC TNFalpha-induced E-selectin immunofluorescence imaging, at 2 µM; inhibition: stronger effect = higher value; nuclei count: measured here: cell number, toxicity.
The target in test [4] is Voltage-gated potassium channel subunit beta-2 (Rattus norvegicus) (UniProt P62483). In words: KvBeta enzyme negative modulators, primary screen, biochemical, NADPH fluorescence (AID 622;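 active = fluorescence slope higher than the sample average by over 3 SD, cut at about -0.22 in these data, passing the limit was not always enough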;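 also: slope of raw intensity against log time taken from 70 to 1610 s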). The note with it: recombinant KvBeta, 4-cyanobenzaldehyde reduction, at 10 µM, stronger effect = higher value.
Voltage-gated potassium channel subunit beta-2 (Rattus norvegicus), sequence (P62483 whole entry, looked up): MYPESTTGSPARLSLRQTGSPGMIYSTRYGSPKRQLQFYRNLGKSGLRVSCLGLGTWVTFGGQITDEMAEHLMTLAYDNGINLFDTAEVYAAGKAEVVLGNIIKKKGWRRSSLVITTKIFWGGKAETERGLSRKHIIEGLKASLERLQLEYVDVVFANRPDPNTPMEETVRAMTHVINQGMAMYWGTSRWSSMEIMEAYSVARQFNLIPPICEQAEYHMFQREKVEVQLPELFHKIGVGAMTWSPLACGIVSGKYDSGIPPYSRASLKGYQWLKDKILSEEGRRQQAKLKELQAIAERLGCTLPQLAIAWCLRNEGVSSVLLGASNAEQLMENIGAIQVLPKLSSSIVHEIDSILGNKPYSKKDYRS
The target is the same in test [5]. As to the kind of experiment: KvBeta positive modulators, primary screen, biochemical, NADPH fluorescence (AID 623;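 active = NADPH fluorescence slope more negative than the mean of all samples by about 3 SD, 99.7% confidence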;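 also: fluorescence intensity change per second fitted from 20 to 320 s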). The note with it: Recombinant KvBeta, NADPH fluorescence decrease slope, 10 min; at 10 µM; stronger effect = lower value.
Test [6] addresses Muscarinic acetylcholine receptor M4 (Homo sapiens) (UniProt P08173). In words: compounds altering M4/GIRK thallium flux, either direction, primary screen, M4 allosteric agonist project, cell-based, HEK293 M4/GIRK, BTC-AM (AID 625;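 active = fluorescence slope after compound addition differing from the mean of all tested samples at 99.7% confidence, mostly higher but some lower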;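 also: thallium influx through GIRK channels coupled to M4 in HEK293 cells with BTC-AM dye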). Conditions: at 10 µM, actives lie on both sides. Put shortly:
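System: HEK293 cells with M4 receptor and GIRK channels | Incubation: Cells overnight at 37 °C, BTC-AM loading 1 h, reads 2 min total | Technique: Kinetic BTC-AM fluorescence sampled at 1 Hz, 10 s pre-addition baseline | Measure: Post-addition slope, 15–24 s, of baseline-normalized fluorescence | Control set: Carbachol positive, DMSO negative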

Test [7] can be described thus: inhibitors of Sendai virus-induced IRF3 signaling, primary screen, TLR/RLR signaling modifier project, cell-based, Sendai virus stimulus, luciferase, 10K MLSCN set (AID 602276).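 Also: firefly luciferase from ISG56 promoter only with Renilla not read in this screen; 0% = Sendai virus plus DMSO and 100% = medium plus DMSO without virus.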 Conditions: HEK293 RL24 IRF3 luciferase reporter, at 10 µM, stronger effect = higher value. In general terms: Reporter assays use an easily measured gene product as a stand-in for the process of interest.

Test [8] can be described thus: inhibitors of poly I:C-induced TLR3 signaling, primary screen, cell-based, poly I:C stimulus, luciferase, 10K MLSCN set (AID 602277;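 active = inhibition of the reporter signal at or above 50%; inactive = inhibition below 50%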). Conditions: HEK293-TLR3 RL24 IRF3 luciferase reporter, at 10 µM, stronger effect = higher value.

Activity calls are given as the source filed them.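 The calls were made as follows, unless noted: active = inhibition at or above 50% at 10 µM; inactive = inhibition below 50%.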

Muscarinic acetylcholine receptor M4 (Homo sapiens), sequence (P08173 whole entry, looked up): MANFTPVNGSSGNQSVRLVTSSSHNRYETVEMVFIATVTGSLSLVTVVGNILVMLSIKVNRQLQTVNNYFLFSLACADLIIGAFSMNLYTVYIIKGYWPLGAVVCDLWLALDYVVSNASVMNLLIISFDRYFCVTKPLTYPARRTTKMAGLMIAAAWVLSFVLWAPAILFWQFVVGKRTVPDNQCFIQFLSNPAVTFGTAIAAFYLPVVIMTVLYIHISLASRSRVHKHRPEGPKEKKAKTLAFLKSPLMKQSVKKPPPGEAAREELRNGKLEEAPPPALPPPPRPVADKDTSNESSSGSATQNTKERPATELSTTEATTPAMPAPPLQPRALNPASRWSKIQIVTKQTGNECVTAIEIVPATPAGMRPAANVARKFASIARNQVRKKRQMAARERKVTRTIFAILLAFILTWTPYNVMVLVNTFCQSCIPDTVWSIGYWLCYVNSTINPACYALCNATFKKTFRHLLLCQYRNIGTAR

In general, inhibition refers to the relative decrease from the control value, in per cent. `COc1cccc(C(=O)Nc2cccc(C(=O)N3CCOCC3)c2)c1`: in test [1], the cell count was determined as 354. For the same molecule, the inhibition in test [1] is 1.6% (inactive); in test [3], -121% (inactive); in test [7] it was 3.67% (inactive); in test [8], 1.87% (inactive). Besides, the inhibition of aggregation in test [2] is 0.9% (inactive). For the same molecule, the nuclei count in test [2] is 76%; in test [3] it was 95%. Besides, the figures for the fluorescence slope in test [4] and in test [6] were -0.564 (inactive) and 0.00825 (inactive), respectively. Further, the NADPH fluorescence slope in test [5] is -3.3e-05 (inactive).

`CCNC(=O)Cn1cnc2c1c(=O)n(C)c(=O)n2C`: the cell count in test [1] amounted to 315. Further, the inhibition in test [1] is -12.5% (inactive); in test [3], 7.8% (inactive); in test [7], 12.1% (inactive); in test [8] it was 14.3% (inactive). Besides, the inhibition of aggregation in test [2] was 4.3% (inactive). Besides, the nuclei count amounted to 113% in test [2] and 106% in test [3]. The fluorescence slope was -0.617 (inactive) in test [4] and 0.00466 (inactive) in test [6]. In test [5], the NADPH fluorescence slope was 7.5e-06 (inactive).

With `COc1cccc(CN(C)CC(=O)NC(=O)NCc2ccco2)c1`, the cell count in test [1] was found to be 608. In addition, the inhibition in test [1] was 2.7% (inactive); in test [3], -58.6% (inactive); in test [7], -13.4% (inactive); in test [8], -18.8% (inactive). Besides, the inhibition of aggregation in test [2] is -3.5% (inactive). Besides, the nuclei count came to 101% in test [2] and 180% in test [3]. Further, the fluorescence slope in test [4] is -0.49 (inactive); in test [6] it was 0.00617 (inactive). In addition, the NADPH fluorescence slope in test [5] was 2.9e-05 (inactive).

Consider `CC1CN(c2nc3ccccn3c(=O)c2/C=C(\C#N)S(=O)(=O)c2ccccc2)CC(C)O1` (stereo not given), for which the cell count in test [1] worked out at 570. The inhibition in test [1] is 8.1% (inactive); in test [3], 56.6% (inactive); in test [7] it was -1.56% (inactive); in test [8], -21.6% (inactive). In addition, in test [2], the inhibition of aggregation is 3.6% (inactive). Also, the nuclei count in test [2] is 98.6%; in test [3], 104%. For the same molecule, the fluorescence slope was -0.513 (inactive) in test [4] and 0.00288 (inactive) in test [6]. In addition, the NADPH fluorescence slope in test [5] is -0.000138 (inactive).

Take `COCCN1C(=O)C(=O)/C(=C(/O)c2cccc(OC)c2)C1c1ccncc1` (stereo not given): the cell count in test [1] turned out to be 272. The inhibition in test [1] was 22.2% (inactive); in test [3], 54.5% (inactive); in test [7], 13.1% (inactive); in test [8], 15.1% (inactive). In test [2], the inhibition of aggregation was 17.9% (inactive). In addition, the values for the nuclei count in test [2] and in test [3] were 95.1% and 92.1%, respectively. Also, the figures for the fluorescence slope in test [4] and in test [6] were -0.578 (inactive) and 0.00539 (inactive), respectively. Moreover, the NADPH fluorescence slope in test [5] is -8.8e-06 (inactive).

As to `O=C(C1CCN(S(=O)(=O)N2CCC3(CC2)OCCO3)CC1)N1CCOCC1`, the cell count in test [1] is 648. The inhibition in test [1] is 14.8% (inactive); in test [3] it was 28.9% (inactive); in test [7] it was -6.46% (inactive); in test [8] it was -2.34% (inactive). Further, the inhibition of aggregation in test [2] is 17.5% (inactive). The nuclei count is 89.1% in test [2] and 96.9% in test [3]. For the same molecule, the results for the fluorescence slope in test [4] and in test [6] were -0.571 (inactive) and 0.00319 (inactive), respectively. In addition, the NADPH fluorescence slope in test [5] was -8.3e-05 (inactive).

`Nc1nnc(SCCOc2ccccc2)s1`: the cell count in test [1] was determined as 417. For the same molecule, the inhibition in test [1] is -0.9% (inactive); in test [3], -70% (inactive); in test [7], -8.16% (inactive); in test [8], -14% (inactive). Moreover, in test [2], the inhibition of aggregation was 2.2% (inactive). Also, the nuclei count amounted to 108% in test [2] and 98.8% in test [3]. Besides, the fluorescence slope was -0.535 (inactive) in test [4] and 0.00525 (inactive) in test [6]. Further, in test [5], the NADPH fluorescence slope was -1.2e-05 (inactive).

Regarding `Brc1ccc(C2=Nn3c(nnc3-c3ccncc3)SC2)cc1`, the cell count in test [1] was determined as 369. Besides, the inhibition is 2.2% (inactive) in test [1], -12.7% (inactive) in test [3], 13.7% (inactive) in test [7] and 0.85% (inactive) in test [8]. Moreover, the inhibition of aggregation in test [2] was -12.9% (inactive). Also, the nuclei count is 123% in test [2] and 117% in test [3]. The fluorescence slope in test [4] is -0.544 (inactive); in test [6], 0.00451 (inactive). In addition, the NADPH fluorescence slope in test [5] is 3.4e-05 (inactive).

Consider `Cc1ccc(-c2ccc(=O)n(CCC(=O)NCc3ccccn3)n2)cc1`, for which the cell count in test [1] was determined as 366. Besides, the inhibition is -15.6% (inactive) in test [1], -2.7% (inactive) in test [3], 14.5% (inactive) in test [7] and 21.8% (inactive) in test [8]. Also, the inhibition of aggregation in test [2] was -2.2% (inactive). Also, the nuclei count in test [2] is 99.9%; in test [3], 108%. Also, the fluorescence slope was -0.534 (inactive) in test [4] and 0.00635 (inactive) in test [6]. Further, the NADPH fluorescence slope in test [5] was -3e-05 (inactive).

For `O=C(CSc1ncnc2ccccc12)N1CCN(c2ccccc2)CC1`, the cell count in test [1] came out at 567. In addition, the inhibition was -10.9% (inactive) in test [1], 9.1% (inactive) in test [3], 1.94% (inactive) in test [7] and 15.7% (inactive) in test [8]. Besides, the inhibition of aggregation in test [2] is 10.5% (inactive). Also, the nuclei count came out at 99.4% in test [2] and 108% in test [3]. Moreover, the results for the fluorescence slope in test [4] and in test [6] were -0.47 (inactive) and 0.00572 (inactive), respectively. For the same molecule, the NADPH fluorescence slope in test [5] is 3.6e-05 (inactive).
